Assay results as given in ChEMBL document CHEMBL1121642, “Synthesis and antiherpetic activity of some 4-[(aryloxy)alkyl]pyrazoles” (1981).
In brackets after ≈: the same amount, converted by molar mass. Activity calls are given as the source filed them. The calls are words filed in the database; no cut-off is given here.

Columns and labels:
[1] = test system: Human alphaherpesvirus 2; assay: Tested in vitro for minimum inhibitory activity against Herpes simplex virus type -2 (HSV-2); type: functional
[2] = organism: Mus musculus; assay: Effect on the survival rate of mice infected intravaginally with Herpes simplex virus type -2 (HSV-2) at 1.25% dosage twice in a day; type: functional
Outline: (§1)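 Mice infected intravaginally with a tampon (dental pellet) saturated with HSV suspension. Aqueous drug solution given intravaginally b.i.d. on cotton tampons, starting 4 h postinfection. Each tampon stayed in 24 h, was re-moistened with 0.02 mL drug 6 h after insertion, and was replaced daily. Deaths were recorded daily to 14 days. Read-out: % survival and average survival time, with survivors scored >14 days.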

[3] = organism: Mus musculus; assay: Effect on the survival rate of mice infected intravaginally with Herpes simplex virus type -2 (HSV-2) at 2.5% dosage twice in a day; type: functional; outline: as §1
[4] = organism: Mus musculus; assay: Effect on the survival rate of mice infected intravaginally with Herpes simplex virus type -2 (HSV-2) at 5% dosage twice in a day; type: functional; outline: as §1
[5] = organism: Mus musculus; assay: Effect on the survival rate of mice infected intravaginally with Herpes simplex virus type -2 (HSV-2) at 10% dosage twice in a day; type: functional; outline: as §1
[6] = test system: Mus musculus; assay: Effect on the survival rate of mice infected with HSV-1 administered intravaginally at 1.25% dosage twice in a day; type: functional; outline: as §1
[7] = test system: Mus musculus; assay: Effect on the survival rate of mice infected with HSV-1 administered intravaginally at 2.5% dosage twice in a day; type: functional; outline: as §1
[8] = organism: Mus musculus; assay: Number of mice recovered from virus infected with Herpes simplex virus type-2 at 1.25% dosage twice in 2 nd day out of 10 mice sampled; type: functional
Outline: (§2)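 Mice were infected intravaginally with HSV-2 Curtis strain. Starting 4 h postinfection, they were treated intravaginally with cotton tampons saturated with 10, 5, 2.5 or 1.25% drug solution, replaced daily, plus 0.02 mL added 6 h later. Vaginal washings with 1.5 mL M-199 were taken each morning on days 1–7, frozen at −70 °C and assayed in BSC-1 cells. Read-out: mice with recoverable virus/mice sampled.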

[9] = organism: Mus musculus; assay: Number of mice recovered from virus infected with Herpes simplex virus type-2 at 1.25% dosage twice in 3 rd day out of 10 mice sampled; type: functional; outline: as §2
[10] = organism: Mus musculus; assay: Number of mice recovered from virus infected with Herpes simplex virus type-2 at 1.25% dosage twice in 4 th day out of 10 mice sampled; type: functional; outline: as §2
[11] = organism: Mus musculus; assay: Number of mice recovered from virus infected with Herpes simplex virus type-2 at 10% dosage twice in 3 rd day out of 10 mice sampled; type: functional; outline: as §2
[12] = organism: Mus musculus; assay: Number of mice recovered from virus infected with Herpes simplex virus type-2 at 10% dosage twice in 4 th day out of 10 mice sampled; type: functional; outline: as §2
[13] = organism: Mus musculus; assay: Number of mice recovered from virus infected with Herpes simplex virus type-2 at 1.25% dosage twice in 7 th day out of 10 mice sampled; type: functional; outline: as §2
[14] = organism: Mus musculus; assay: Number of mice recovered from virus infected with Herpes simplex virus type-2 at 10% dosage twice in 1st day out of 10 mice sampled; type: functional; outline: as §2
[15] = organism: Mus musculus; assay: Number of mice recovered from virus infected with Herpes simplex virus type-2 at 10% dosage twice in 2 nd day out of 10 mice sampled; type: functional; outline: as §2
[16] = organism: Mus musculus; assay: Number of mice recovered from virus infected with Herpes simplex virus type-2 at 10% dosage twice in 6 th day out of 10 mice sampled; type: functional; outline: as §2
[17] = organism: Mus musculus; assay: Number of mice recovered from virus infected with Herpes simplex virus type-2 at 10% dosage twice in 7 th day out of 10 mice sampled; type: functional; outline: as §2
[18] = organism: Mus musculus; assay: Number of mice recovered from virus infected with Herpes simplex virus type-2 at 2.5% dosage twice in 1st day out of 10 mice sampled; type: functional; outline: as §2
[19] = organism: Mus musculus; assay: Number of mice recovered from virus infected with Herpes simplex virus type-2 at 2.5% dosage twice in 2 nd day out of 10 mice sampled; type: functional; outline: as §2
[20] = organism: Mus musculus; assay: Number of mice recovered from virus infected with Herpes simplex virus type-2 at 2.5% dosage twice in 3 rd day out of 10 mice sampled; type: functional; outline: as §2
[21] = organism: Mus musculus; assay: Number of mice recovered from virus infected with Herpes simplex virus type-2 at 2.5% dosage twice in 4 th day out of 10 mice sampled; type: functional; outline: as §2
[22] = organism: Mus musculus; assay: Number of mice recovered from virus infected with Herpes simplex virus type-2 at 2.5% dosage twice in 6 th day out of 10 mice sampled; type: functional; outline: as §2
[23] = organism: Mus musculus; assay: Number of mice recovered from virus infected with Herpes simplex virus type-2 at 2.5% dosage twice in 7 th day out of 8 mice sampled; type: functional; outline: as §2
[24] = organism: Mus musculus; assay: Number of mice recovered from virus infected with Herpes simplex virus type-2 at 5% dosage twice in 1 st day out of 10 mice sampled; type: functional; outline: as §2
[25] = organism: Mus musculus; assay: Number of mice recovered from virus infected with Herpes simplex virus type-2 at 5% dosage twice in 2 nd day out of 10 mice sampled; type: functional; outline: as §2
[26] = organism: Mus musculus; assay: Number of mice recovered from virus infected with Herpes simplex virus type-2 at 5% dosage twice in 3 rd day out of 10 mice sampled; type: functional; outline: as §2
[27] = organism: Mus musculus; assay: Number of mice recovered from virus infected with Herpes simplex virus type-2 at 5% dosage twice in 4 th day out of 10 mice sampled; type: functional; outline: as §2
[28] = organism: Mus musculus; assay: Number of mice recovered from virus infected with Herpes simplex virus type-2 at 5% dosage twice in 6 th day out of 8 mice sampled; type: functional; outline: as §2
[29] = organism: Mus musculus; assay: Number of mice recovered from virus infected with Herpes simplex virus type-2 at 5% dosage twice in 7 th day out of 8 mice sampled; type: functional; outline: as §2
[30] = organism: Mus musculus; assay: Number of mice recovered from virus infected with Herpes simplex virus type-2 at 1.25% dosage twice in 1st day out of 10 mice sampled; type: functional; outline: as §2
[31] = test system: Mus musculus; assay: Effect on the survival rate of mouse infected with herpes genitalis (HSV-2) administered intravaginally at 5% twice in a day; type: functional
[32] = test system: Mus musculus; assay: Effect on the survival rate of mice iinfected with HSV-1 administered intravaginally at 2.5% dosage twice in a day; type: functional; outline: as §1
[33] = test system: Mus musculus; assay: Effect on the survival rate of mice infected with HSV-1 administered intravaginally at 10% dosage twice in a day; type: functional; outline: as §1
[34] = test system: Mus musculus; assay: Effect on the survival rate of mice infected with HSV-1 administered intravaginally at 5% dosage twice in a day; type: functional; outline: as §1
[35] = test system: Mus musculus; assay: Effect on the survival rate of mice infected with HSV-2 administered intravaginally at 1.25% dosage twice in a day; type: functional; outline: as §1
[36] = test system: Mus musculus; assay: Effect on the survival rate of mice infected with HSV-2 administered intravaginally at 10% dosage twice in a day; type: functional; outline: as §1
[37] = test system: Mus musculus; assay: Effect on the survival rate of mice infected with HSV-2 administered intravaginally at 2.5% dosage twice in a day; type: functional; outline: as §1
[38] = test system: Mus musculus; assay: Effect on the survival rate of mice infected with HSV-2 administered intravaginally at 5% dosage twice in a day; type: functional; outline: as §1
[39] = test system: Mus musculus; assay: (§3) Effect on the survival rate of mouse infected with herpes genitalis (HSV-2) administered intravaginally at 2% dosage twice in a day; type: functional
Outline: (§4)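 HSV-2 mouse genital model, infected intravaginally. Drug prepared in water + 1% gum tragacanth and given intravaginally b.i.d. via saturated cotton tampons, starting 4 h postinfection. Tampons were re-dosed with 0.02 mL 6 h after insertion and replaced daily. Test ended at day 14, with survivors assigned survival time >14 days. Read-out: % survival and average survival time.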

[40] = test system: Mus musculus; assay: Effect on the survival rate of mouse infected with herpes genitalis (HSV-2) administered intravaginally at 5% dosage twice in a day; type: functional; outline: as §4
[41] = test system: Mus musculus; assay: Effect on the survival rate of mice iinfected with HSV-1 administered intravaginally at 1.25% dosage twice in a day; type: functional; outline: as §1
[42] = test system: Human alphaherpesvirus 2; assay: Tested in vitro for minimum inhibitory activity against Herpes simplex virus type -2 (HSV-2); Inactive; type: functional, organism-based
[43] = test system: Human alphaherpesvirus 2; assay: as §3; type: functional; outline: as §4

CCc1n[nH]c(CC)c1CCCCCCOc1ccc(OC)cc1Cl
MIC [1]: 6 µg/mL (≈ 16.4 µM) | Average survival [2]: >10 days | Survival [2]: 30% | Average survival [3]: >11 days | Survival [3]: 40% | Average survival [4]: >11 days | Survival [4]: 60%

CCn1nc(C)c(CCCCCCOc2ccc(OC)cc2Cl)c1C
MIC [1]: 0.7 µg/mL (≈ 1.92 µM) | Average survival [5]: >9 days | Survival [5]: 30% | Average survival [4]: >10 days | Survival [4]: 30%

CCc1n[nH]c(CC)c1CCCCCCOc1ccc(OC)cc1Cl.CS(=O)(=O)O
Average survival [6]: >10 days | Average survival [7]: >11 days | No. of mice receovered [8]: 1 | No. of mice receovered [9]: 0 | No. of mice receovered [10]: 0 | No. of mice receovered [11]: 0 | No. of mice receovered [12]: 0 | No. of mice receovered [13]: 0 | No. of mice receovered [14]: 0 | No. of mice receovered [15]: 0 | No. of mice receovered [16]: 0 | No. of mice receovered [17]: 0 | No. of mice receovered [18]: 0 | No. of mice receovered [19]: 1 | No. of mice receovered [20]: 0 | No. of mice receovered [21]: 0 | No. of mice receovered [22]: 0 | No. of mice receovered [23]: 0 | No. of mice receovered [24]: 1 | No. of mice receovered [25]: 0 | No. of mice receovered [26]: 0 | No. of mice receovered [27]: 0 | No. of mice receovered [28]: 0 | No. of mice receovered [29]: 0 | No. of mice receovered [30]: 0 | Survival [31]: 80% | Survival [32]: 40% | Average survival [33]: >13 days | Survival [33]: 70% | Average survival [34]: >12 days | Survival [34]: 60% | Average survival [35]: >10 days | Survival [35]: 40% | Average survival [36]: >13 days | Survival [36]: 90% | Average survival [37]: >12 days | Survival [37]: 70% | Average survival [38]: >13 days | Survival [38]: 90% | Average survival [39]: >11 days | Survival [39]: 60% | Average survival [40]: >13 days | Survival [41]: 30%

CCc1n[nH]c(CC)c1CCCCCCOc1ccc([N+](=O)[O-])cc1Cl
MIC [42]: inactive

CCc1n[nH]c(CC)c1CCCCCCOc1ccc(Cl)cc1
MIC [1]: 6 µg/mL (≈ 17.9 µM)

CCc1n[nH]c(CC)c1CCCCCCOc1cc(Cl)c(OC)cc1Cl
MIC [42]: inactive

CCc1nn(CC(=O)O)c(CC)c1CCCCCCOc1ccc(OC)cc1Cl
MIC [42]: inactive

COc1ccc(OCCCCCCc2c(-c3ccccc3)n[nH]c2-c2ccccc2)c(Cl)c1
MIC [1]: 3 µg/mL (≈ 6.51 µM)

COc1ccc(OCCCCCCCc2c(C)nn(C)c2C)c(Cl)c1
MIC [1]: 0.7 µg/mL (≈ 1.92 µM) | Average survival [5]: >10 days | Survival [5]: 30% | Average survival [4]: >7 days | Survival [4]: 10%

CCc1n[nH]c(CC)c1CCCCCCOc1ccc(O)cc1Cl
MIC [1]: 12 µg/mL (≈ 34.2 µM)

CCCCn1nc(C)c(CCCCCCOc2ccc(OC)cc2Cl)c1C
MIC [1]: 6 µg/mL (≈ 15.3 µM)

CCc1n[nH]c(CC)c1CCCCCCOc1ccccc1
MIC [42]: inactive

CCc1nn(CCO)c(CC)c1CCCCCCOc1ccc(OC)cc1Cl
MIC [1]: 12 µg/mL (≈ 29.3 µM)

CCc1nn(C)c(CC)c1CCCCCOc1ccc(OC)cc1Cl
MIC [1]: 3 µg/mL (≈ 8.22 µM)

CCc1n[nH]c(CC)c1CCCCCOc1ccc(OC)cc1Cl
MIC [1]: 6 µg/mL (≈ 17.1 µM)

CCc1nn(-c2ccccc2)c(CC)c1CCCCCCOc1ccc(OC)cc1Cl
MIC [1]: 3 µg/mL (≈ 6.8 µM)

O=C(O)CP(=O)(O)O [FOSFONET]
Survival [43]: 90% | Average survival [39]: >13 days | Average survival [40]: >13 days | Survival [40]: 90%
